Measured values published in ChEMBL document CHEMBL4706573, “Synthesis and evaluation of thiophene based small molecules as potent inhibitors of Mycobacterium tuberculosis” (Eur J Med Chem, 2020).
Activity calls are given as the source filed them. The calls are words filed in the database; no cut-off is given here.

These compounds were tested on Mycobacterium tuberculosis (assay: Antimycobacterial activity against INH-resistant Mycobacterium tuberculosis mc2497 after 10 to 14 days). Settings: time 10-14 day.
Format: functional, organism-based
Outline: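 MIC99 determined in whole cells, tested in triplicate with INH as the positive control. Strains were wild-type, pMV306, pMV306-pks13 and INH-resistant mc2 497. Susceptibility was scored relative to the parental strain: S where the MIC99 was at most 2x the parental MIC99.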

SMILES	Activity
COC(=O)c1cc(-c2cccc(F)c2)sc1NC(=O)CCl	inactive
COC(=O)c1cc(-c2cc(F)cc(F)c2)sc1NC(=O)CCl	inactive
COC(=O)c1ccsc1NC(=O)CCl	inactive
COC(=O)c1cc(-c2ccc(F)cc2)sc1NC(=O)CCl	inactive
CCOC(=O)c1cc(-c2ccccc2)sc1NC(=O)CBr	inactive
COC(=O)c1cc(-c2ccc(C(F)(F)F)cc2)sc1NC(=O)CCl	inactive
COC(=O)c1cc(-c2ccccc2)sc1NC(=O)CCl	inactive
COC(=O)c1cc(-c2cc3ccccc3s2)sc1NC(=O)CCl	inactive
NNC(=O)c1ccncc1 [ISONIAZID]	inactive
CO[C@H]1/C=C/O[C@@]2(C)Oc3c(C)c(O)c4c(O)c(c(/C=N/N5CCN(C)CC5)c(O)c4c3C2=O)NC(=O)/C(C)=C\C=C\[C@H](C)[C@H](O)[C@@H](C)[C@@H](O)[C@@H](C)[C@H](OC(C)=O)[C@@H]1C [RIFAMPIN]	Active
